Test results reported in ChEMBL document CHEMBL1149123, “Antineoplastic agents. 499. Synthesis of hystatin 2 and related 1H-benzo[de][1,6]-naphthyridinium salts from aaptamine” (J Med Chem, 2004).
Calls of active or inactive are those of the source. No cut-off for these calls is given here.

Columns and labels:
BXPC-3 = assay: Inhibition of pancreatic BXPC-3 cell proliferation; format: functional; settings: Homo sapiens, read-out: ED50 (the source's name)
Candida albicans = assay: Antimicrobial activity against Candida albicans; No inhibition at 64 ug/mL; format: functional, organism-based
NCI-H460 = assay: Inhibition of lung NCI-H460 cell proliferation; format: functional; settings: Homo sapiens, read-out: ED50 (the source's name)
MCF7 = assay: Inhibition of breast MCF-7 cell proliferation; format: functional; settings: Homo sapiens, read-out: ED50 (the source's name)
Escherichia coli = assay: Antimicrobial activity against Escherichia coli; No inhibition at 64 ug/mL; format: functional
[1] = target: Protein kinase C alpha type (Homo sapiens) (UniProt P17252); assay: Displacement of [20-3H]-phorbol 12,13-dibutyrate from protein kinase C alpha at […]; settings: concentration not given here
Outline: (§1)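 PKC alpha ligand binding, measured as inhibition of [20-³H]phorbol 12,13-dibutyrate binding at a single compound concentration of […]. Triplicate measurements in single or triplicate experiments, depending on compound. Reported as percent inhibition, mean ± SEM.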

[2] = target: Protein kinase C alpha type (Homo sapiens) (UniProt P17252); assay: Inhibition of PKC alpha at […]; settings: concentration not given here; outline: as §1
Staphylococcus aureus = assay: Antimicrobial activity against Staphylococcus aureus; No inhibition at 64 ug/mL; format: functional, organism-based
Enterobacter cloacae = assay: Antimicrobial activity against Enterobacter cloacae; No inhibition at 64 ug/mL; format: functional, organism-based
SF-268 = assay: Inhibition of CNS SF-268 cell proliferation; format: functional; settings: Homo sapiens, read-out: ED50 (the source's name)
Enterococcus faecalis = assay: Antimicrobial activity against Enterococcus faecali; No inhibition at 64 ug/mL; format: functional
Neisseria gonorrhoeae [3] = assay: Antimicrobial activity against Neisseria gonorrhoeae; format: functional
Cryptococcus neoformans = assay: Antimicrobial activity against Cryptococcus neoformans; No inhibition at 64 ug/mL; format: functional, organism-based
P388 = assay: Inhibition of murine leukemia P388 cell proliferation; format: functional; settings: Mus musculus, read-out: ED50 (the source's name)
[4] = system: Stenotrophomonas maltophilia; assay: Antimicrobial activity against Stenotrophomonas maltophilia; No inhibition at 64 ug/mL; format: functional, organism-based
Micrococcus luteus [5] = assay: Antimicrobial activity against Micrococcus luteus; format: functional
Streptococcus pneumoniae [6] = assay: Antimicrobial activity against Streptococcus pneumoniae; format: functional
DU-145 = assay: Inhibition of prostate DU-145 cell proliferation; format: functional; settings: Homo sapiens, read-out: ED50 (the source's name)
KM-20L2 = assay: Inhibition of colon KM20L2 cell proliferation; format: functional; settings: Homo sapiens, read-out: ED50 (the source's name)
[7] = Effect on tubulin assembly was determined; format: functional
Outline: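 Tubulin assembly tested in vitro, top concentration […].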

Micrococcus luteus [8] = assay: Antimicrobial activity against Micrococcus luteus; No inhibition at 64 ug/mL; format: functional, organism-based
Micrococcus luteus [9] = assay: Antimicrobial activity against Micrococcus luteus; 8-16; format: functional
Neisseria gonorrhoeae [10] = assay: Antimicrobial activity against Neisseria gonorrhoeae; No inhibition at 64 ug/mL; format: functional
Streptococcus pneumoniae [11] = assay: Antimicrobial activity against Streptococcus pneumoniae; No inhibition at 64 ug/mL; format: functional
Micrococcus luteus [12] = assay: Antimicrobial activity against Micrococcus luteus; 0.5-2; format: functional
[13] = target: Protein kinase C alpha type (Homo sapiens) (UniProt P17252); assay: Inhibition of PKC alpha
Outline: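 Competition with [20-³H]phorbol 12,13-dibutyrate binding to PKC alpha. Full dose–response curves of binding inhibition were determined.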

[14] = system: Mycobacterium tuberculosis; assay: Antimicrobial activity against Mycobacterium tuberculosis at 6.25 ug/mL; format: functional

SMILES	EC50 (BXPC-3) [µg/mL]	Activity (Candida albicans)	EC50 (NCI-H460) [µg/mL]	EC50 (MCF7) [µg/mL]	Activity (Escherichia coli)	inhibition [1] [%]	inhibition [2] [%]	Activity (Staphylococcus aureus)	Activity (Enterobacter cloacae)	EC50 (SF-268) [µg/mL]	Activity (Enterococcus faecalis)	Activity (Neisseria gonorrhoeae [3]) [µg/mL]	Activity (Cryptococcus neoformans)	EC50 (P388) [µg/mL]	Activity [4]	EC50 (DU-145) [µg/mL]	EC50 (KM-20L2) [µg/mL]	Activity (Streptococcus pneumoniae [11])	also measured
COc1ccc(CN2C=Cc3cc(OC)c(OC)c4nccc2c34)cc1.Cl	4.2	inactive	5.1	8	inactive	9.2	< 6	inactive	inactive	8.2	inactive	64	inactive	2.19	inactive	3.1	3.9	–	Activity (Micrococcus luteus [5]): 64 µg/mL; Activity (Streptococcus pneumoniae [6]): 64 µg/mL
COc1cc2ccnc3c2c(c1O)N(C)C=C3 [ISOAAPTAMINE]	–	–	–	–	–	–	–	–	–	–	–	–	–	–	–	–	–	–	IC50 [7]: 31 µM
COc1cc2c3c(ccnc3c1OC)N(Cc1ccccc1)C=C2.Cl	4.3	inactive	4.9	> 10	inactive	6.4	< 6	inactive	inactive	> 10	inactive	64	inactive	1.64	inactive	4.4	2.2	–	Activity (Micrococcus luteus [8]): inactive; Activity (Streptococcus pneumoniae [6]): 64 µg/mL
COc1ccc(C[n+]2ccc3c4c(cc(OC)c(OC)c42)C=CN3Cc2cc(OC)c(OC)c(OC)c2)cc1O.[Br-]	> 10	inactive	> 10	> 10	inactive	16	43.2	inactive	inactive	> 10	inactive	–	inactive	> 10	inactive	> 10	> 10	inactive	Activity (Micrococcus luteus [9]): 16 µg/mL; Activity (Neisseria gonorrhoeae [10]): inactive
COc1cc(CN2C=Cc3cc(OC)c(OC)c4nccc2c34)cc(OC)c1OC.Cl	> 10	inactive	> 10	> 10	inactive	–	< 6	inactive	inactive	> 10	inactive	64	inactive	4.64	inactive	> 10	3.4	inactive	Activity (Micrococcus luteus [8]): inactive
COc1cc2c3c(ccnc3c1OC)N(C)C=C2	> 10	–	> 10	> 10	–	–	< 6	–	–	> 10	–	–	–	> 10	–	> 10	> 10	–	–
COc1cc2c3c(cc[n+](Cc4ccccc4)c3c1OC)N(Cc1ccccc1)C=C2.[Cl-]	0.061	inactive	0.26	0.27	8 µg/mL	11.8	71.1	inactive	inactive	0.064	32 µg/mL	–	inactive	0.234	inactive	0.036	0.055	32 µg/mL	Activity (Micrococcus luteus [12]): 2 µg/mL; ID50 [13]: 20.8 µM; inhibition at 6.25 µg/mL [14]: 98%; Activity (Neisseria gonorrhoeae [10]): 0.25 µg/mL
COc1cc2c3c(cc[n+](C)c3c1OC)N(C)C=C2.[I-]	7.1	–	> 10	4.9	–	–	< 6	–	–	0.69	–	–	–	3.89	–	3.5	6.1	–	–
